Measured values from different studies.
Lines come from different studies, so protocols differ. ≈ marks a conversion by molar mass, not a printed value.

CCCCCCCCC1NCCc2cc(O)c(O)cc21 (centres unmarked)
IC50 (DPPH scavenging, absorbance; 30 min, dark): 65.3 µM

NCCC(=O)Nc1ccccc1/N=c1\cc(-c2ccc3c(c2)OCCO3)oc2cc(F)ccc12
inhibition (MCF7; cell growth or viability, CCK-8; 1 µM): -1.71%

CCCCCCCCCCCCCCCCCC1NCCc2cc(O)c(O)cc21 (centres unmarked)
IC50 (DPPH scavenging, absorbance; 30 min, dark): 34.8 µM

NCCCC(=O)Nc1ccccc1/N=c1\cc(-c2ccc3c(c2)OCO3)oc2ccccc12
inhibition (MCF7; cell growth or viability, CCK-8; 1 µM): 10.2%

CCOC(=O)C1=C(CCl)NC(=O)NC1c1ccc(C(C)C)cc1 (centres unmarked)
IC50 (DPPH scavenging): 243 µM

CC(=O)ON=C1C=CC(=C(C#N)c2ccccc2)C=C1
MIC (Candidozyma auris; microbial growth, broth dilution; 48 h): 16 µg/mL (≈ 60.5 µM)

CCCCCCCCCCCC1NCCc2cc(O)c(O)cc21 (centres unmarked)
IC50 (DPPH scavenging, absorbance; 30 min, dark): 27.9 µM

CCOC(=O)C1=C(CCl)NC(=O)NC1c1cccc(C)c1 (centres unmarked)
IC50 (DPPH scavenging): 70.7 µM

N[C@@H](CO)C(=O)Nc1ccccc1/N=c1\cc(-c2ccc3c(c2)OCO3)oc2ccccc12
inhibition (MCF7; cell growth or viability, CCK-8; 1 µM): 16.3%

CCOC(=O)C1=C(CSC2=NCCS2)NC(=O)NC1c1cccc(F)c1 (centres unmarked)
IC50 (DPPH scavenging): 201 µM

NCC(=O)Nc1ccccc1/N=c1\cc(-c2ccc3c(c2)OCCO3)oc2ccccc12
inhibition (MCF7; cell growth or viability, CCK-8; 1 µM): -1.21%

O=C(C[C@@H](C(F)F)n1ccc(F)n1)N1CCC(O)(Cn2cnc3c(cnn3-c3ccc(F)cc3)c2=O)CC1
viability (CAPAN-1; cell growth or viability, SRB; 20 µM, 5 days): 24%

CC(C)=CC1NCCc2cc(O)c(O)cc21 (centres unmarked)
IC50 (DPPH scavenging, absorbance; 30 min, dark): 54.2 µM

C#CCON=C1C=CC(=C(C#N)c2ccccc2)C=C1
MFC (Candidozyma auris; microbial killing, broth dilution; 48 h): 64 µg/mL (≈ 246 µM)

CCOC(=O)C1=C(CSC2=NCCS2)NC(=O)NC1c1ccc(C(C)C)cc1 (centres unmarked)
IC50 (DPPH scavenging): 190 µM

COc1ccc(C2NCCc3cc(O)c(O)cc32)cc1O (centres unmarked)
IC50 (DPPH scavenging, absorbance; 30 min, dark): 18.7 µM

C#CCOC(=O)ON=C1C=CC(=C(C#N)c2ccccc2)C=C1
MIC (Candidozyma auris; microbial growth, broth dilution; 48 h): 16 µg/mL (≈ 52.6 µM)

CCOC(=O)C1=C(CSC2=NCCS2)NC(=O)NC1c1cccc(Cl)c1 (centres unmarked)
IC50 (DPPH scavenging): 142 µM

N#CC(=C1C=CC(=NOC(=O)OCc2ccccc2)C=C1)c1ccccc1
MIC (Candidozyma auris; microbial growth, broth dilution; 48 h): 64 µg/mL (≈ 180 µM)

Oc1cccc(-c2nc(N3CCOCC3)c3oc4ncccc4c3n2)c1
inhibition (MCF7; cell growth or viability, CCK-8; 1 µM): 13.9%

CCOC(=O)C1=C(CCl)NC(=O)NC1c1ccc(F)cc1 (centres unmarked)
IC50 (DPPH scavenging): 246 µM

C=CC(=O)ON=C1C=CC(=C(C#N)c2ccccc2)C=C1
MFC (Candidozyma auris; microbial killing, broth dilution; 48 h): 16 µg/mL (≈ 57.9 µM)

COc1cccc(C2NCCc3cc(O)c(O)cc32)c1 (centres unmarked)
IC50 (DPPH scavenging, absorbance; 30 min, dark): 18.2 µM
